Measurements: ChEMBL document CHEMBL1146294 (Bioorg Med Chem Lett, 2007)

Experiments:
HT-29 = assay: Antiproliferative activity against HT29 cells; assay type: functional, cell-based; conditions: Homo sapiens
MCF7 = assay: Antiproliferative activity against MCF7 cells; assay type: functional, cell-based; conditions: Homo sapiens
[1] = Stability in phosphate buffer; assay type: physicochemical
[2] = biological target: Prostaglandin G/H synthase 1 (Homo sapiens) (UniProt P23219); assay: Inhibition of COX1 by human platelet assay; set-up: concentration or dose not given beside the values; conditions: concentration not given here
Prostaglandin G/H synthase 1 (Homo sapiens), sequence (P23219 whole entry): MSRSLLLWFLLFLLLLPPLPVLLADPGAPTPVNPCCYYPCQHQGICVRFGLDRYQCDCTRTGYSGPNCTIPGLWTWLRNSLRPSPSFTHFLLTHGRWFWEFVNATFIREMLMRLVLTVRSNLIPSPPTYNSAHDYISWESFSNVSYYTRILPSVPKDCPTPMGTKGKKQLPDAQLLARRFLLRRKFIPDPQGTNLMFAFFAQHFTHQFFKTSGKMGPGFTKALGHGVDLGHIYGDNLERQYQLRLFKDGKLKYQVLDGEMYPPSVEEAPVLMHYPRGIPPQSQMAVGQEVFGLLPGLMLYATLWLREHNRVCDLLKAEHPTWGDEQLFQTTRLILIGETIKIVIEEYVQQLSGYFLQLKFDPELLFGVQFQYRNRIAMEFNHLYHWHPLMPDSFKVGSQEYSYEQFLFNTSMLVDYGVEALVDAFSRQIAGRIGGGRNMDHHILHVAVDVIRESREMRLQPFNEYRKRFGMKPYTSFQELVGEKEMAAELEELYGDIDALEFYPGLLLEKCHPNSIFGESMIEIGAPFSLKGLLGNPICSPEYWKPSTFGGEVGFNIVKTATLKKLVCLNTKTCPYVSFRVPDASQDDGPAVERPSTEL
In short: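 Enzyme activities measured in human platelets incubated for 60 min in buffer solution at 37 °C. 12-LOX activity was read out as formation of 12(S)-HETE. COX-1 activity was read out as formation of its eicosanoid product.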

[3] = test system: Arachidonate 12-lipoxygenase, platelet type (Homo sapiens); assay: Inhibition of LOX12 by human platelet assay; set-up: concentration or dose not given beside the values; conditions: concentration not given here

CC(=O)OCC(OC(C)=O)C(OC(C)=O)C(Cn1c2nc(=O)n(CCOC(=O)C(C)c3ccc(CC(C)C)cc3)c(=O)c-2nc2cc(C)c(C)cc21)OC(C)=O (stereo not drawn)
IC50 (HT-29): 12.7 µM
IC50 (MCF7): 14.9 µM
Stability [1]: Stable
inhibition [2]: 15%
inhibition [3]: < 11%

CC(=O)OCC(OC(C)=O)C(OC(C)=O)C(Cn1c2nc(=O)n(CCCCCOC(=O)C(C)c3ccc(CC(C)C)cc3)c(=O)c-2nc2cc(C)c(C)cc21)OC(C)=O (stereo not drawn)
IC50 (HT-29): 13.1 µM
IC50 (MCF7): 9.5 µM
Stability [1]: Stable
inhibition [2]: 43%
inhibition [3]: < 11%

CC(C)Cc1ccc([C@H](C)C(=O)O)cc1 [DEXIBUPROFEN]
IC50 (HT-29): > 1000 µM
IC50 (MCF7): 795 µM
inhibition [2]: 90%

CC(=O)OCC(OC(C)=O)C(OC(C)=O)C(Cn1c2nc(=O)n(CCCOC(=O)C(C)c3ccc(CC(C)C)cc3)c(=O)c-2nc2cc(C)c(C)cc21)OC(C)=O (stereo not drawn)
IC50 (HT-29): 9.3 µM
IC50 (MCF7): 7.8 µM
Stability [1]: Stable
inhibition [2]: 15%
inhibition [3]: < 11%

CC(=O)OCC(OC(C)=O)C(OC(C)=O)C(Cn1c2nc(=O)n(COC(=O)C(C)c3ccc(CC(C)C)cc3)c(=O)c-2nc2cc(C)c(C)cc21)OC(C)=O (stereo not drawn)
IC50 (HT-29): 12.1 µM
IC50 (MCF7): 12.3 µM
Stability [1]: Stable
inhibition [2]: 15%
inhibition [3]: < 11%

CC(=O)OCC(OC(C)=O)C(OC(C)=O)C(Cn1c2nc(=O)n(CCCCOC(=O)C(C)c3ccc(CC(C)C)cc3)c(=O)c-2nc2cc(C)c(C)cc21)OC(C)=O (stereo not drawn)
IC50 (HT-29): 10.5 µM
IC50 (MCF7): 9.5 µM
Stability [1]: Stable
inhibition [2]: 37%
inhibition [3]: < 11%

O=c1[nH]cc(F)c(=O)[nH]1 [FLUOROURACIL]
IC50 (HT-29): 7.3 µM

CC(=O)OCC(OC(C)=O)C(OC(C)=O)C(Cn1c2nc(=O)[nH]c(=O)c-2nc2cc(C)c(C)cc21)OC(C)=O (stereo not drawn)
IC50 (HT-29): 90.9 µM
IC50 (MCF7): 53.4 µM

CC(=O)OCC(OC(C)=O)C(OC(C)=O)C(Cn1c2nc(=O)n(CCO)c(=O)c-2nc2cc(C)c(C)cc21)OC(C)=O (stereo not drawn)
IC50 (HT-29): > 100 µM
IC50 (MCF7): > 100 µM
